According to PMC6679720 (Pharmacological research, 2019):
Read-outs that look alike come from different tables or passages of the source.

Experiments:
Plasma Oxt = type: in vivo, mice; settings: for half-life: male, mouse; for time of return of plasma Oxt concentration to baseline / half-life / AUCG / AUCI / Cmax: plasma; for AUCG / AUCI / Cmax: nasal 12 μg, ELISA, mean ± s.e.m.
Summary of the method: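 Male Oxt KO and wildtype C57BL/6J mice received Oxt (12 µg total) nasally (2 × 6 μl saline pipetted bilaterally on the rhinarium) or i.p. (0.1 ml saline). Blood was drawn through a jugular catheter every 30 min for 2 h and double-centrifuged (6000 rpm, 15 min, 4°C). Plasma plus an equal volume of 0.1% TFA was extracted on C18 Sep-Pak columns and assayed by Oxt ELISA. Cmax, T1/2, AUCG (pg*30 min/sample) and AUCI were calculated.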

[1] = type: in vivo, mice; settings: for Cmax in amygdala ECF adjusted for recovery rate: adjusted for recovery rate (4.58%)
Summary of the method: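 Male Oxt KO and wildtype C57BL/6J mice, housed singly. The day before, mice were anaesthetised with tribromoethanol and fitted with a jugular catheter and two linear microdialysis probes (18 kDa cut-off) in amygdala and hippocampus. Oxt (12 µg total) was given nasally (2 × 6 μl saline on the rhinarium) or i.p. in 0.1 ml saline. Dialysates were taken every 30 min for 2 h, vacuum-dried without heat, stored at -80°C, and measured unextracted by RIA.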

[2] = cited from earlier work
[3] = cited from earlier work; remark: listed apart in the source
[4] = wildtype C57BL/6J male mice, N = 8
[5] = mice and rats, nonhuman primates, humans

CC[C@H](C)[C@@H]1NC(=O)[C@H](Cc2ccc(O)cc2)NC(=O)[C@@H](N)CSSC[C@@H](C(=O)N2CCC[C@H]2C(=O)N[C@@H](CC(C)C)C(=O)NCC(N)=O)NC(=O)[C@H](CC(N)=O)NC(=O)[C@H](CCC(N)=O)NC1=O [Oxt, oxytocin]
time of return of plasma Oxt concentration to baseline (Plasma Oxt; Oxt KO mice, intraperitoneal injection): exceeding 120 minutes | time of return of plasma Oxt concentration to baseline (Plasma Oxt; Oxt KO mice, nasal administration): 90 to 120 min | half-life (Plasma Oxt; C57BL/6J (wildtype), inhaled or intranasal, 12 ug): 25.8 ± 6 min | half-life (Plasma Oxt; C57BL/6J, ip, 12 μg): 32 ± 9.1 min | half-life (Plasma Oxt; Oxt KO, ip, 12 μg): 34.5 ± 8.9 min | AUCG (Plasma Oxt; Oxt KO male mice, N = 7): 7920 ± 1280b pg*30 min/sample | AUCI (Plasma Oxt; Oxt KO male mice, N = 7): 6120± 1280 pg*30 min/sample | Cmax (Plasma Oxt; Oxt KO male mice, N = 7): 131 ± 29 pg/sample | AUCG (Plasma Oxt; [4]): 23,600 ± 4880a pg*30 min/sample | AUCI (Plasma Oxt; [4]): 17,300 ± 5260 pg*30 min/sample | Cmax (Plasma Oxt; [4]): 398± 101 pg/sample | time for which Oxt was detected in circulation (Plasma Oxt; nasal, Oxt KO mice, spiking in the first 30 minutes): 90 min | time of return of Oxt concentration to baseline ([1]; Oxt KO mice, amygdala, intraperitoneal injection): 60 to 90 min | time at which Cmax of Oxt occurred ([1]; after nasal administration, current study, 30-min sampling): 30 to 60 min | Cmax in amygdala ECF adjusted for recovery rate ([1]; intraperitoneal injection, wildtype mice, amygdala): 0.91 ± 0.27 ng/mL | Cmax in amygdala ECF adjusted for recovery rate ([1]; nasal administration, wildtype mice, amygdala): 4.16 ± 1.00 ng/mL | time of peak concentration in brain ECF and plasma ([1]; nasal and intraperitoneal administration, wildtype mice): 30 to 60 min | time for which Oxt remained detectable in amygdala and hippocampus ([1]; nasal, Oxt KO mice): 90 min | persistence of the rise of plasma Oxt after nasal application ([2]; earlier studies): 75 to 90 min | time of peak of plasma Oxt after nasal application ([2]; earlier studies): 15 to 30 min | time of peak of Oxt in circulation after nasal application [2, 5]: 15 to 30 min | time of return of Oxt in circulation to baseline after nasal application [2, 5]: 75 to 90 min | time of rise in CSF Oxt after nasal application ([2]; ref 22, 23, 28): 15 to 30 min | time of rise in CSF Oxt after nasal application ([2]; ref 24): 75 min | time of rise in CSF Oxt after nasal application ([2]; ref 26): 60 min | share of the total Oxt that reaches the CNS ([3]; intravenous injection): 2×10^−6 | share of the total Oxt that reaches the CNS ([3]; nasal administration): 5×10^−6
